High-throughput results from PubChem.
Mdm2 ligase inh – blocks human Mdm2 ubiquitin ligase activity. signal enhancement, % at 5 µM. cell-based MDM2 ubiquitination luciferase reporter, 2 h; 0 = plate control, 100 = twice control, blank-subtracted. Q00987. AID 1230. 210,000 tested, 0.11% active;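 active means signal enhancement of 30% or more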;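 further: luminescence tracks abundance of the self-degrading MDM2-luciferase fusion protein; higher signal means inhibition of MDM2 E3 ligase activity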
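system = mammalian cells stably expressing self-ubiquitinating, self-degrading MDM2 E3–luciferase fusion | quantity = 2000 cells per well seeded | incubation = 4 h cell settling then 2 h compound exposure, 37 °C | signal = SteadyLite luminescence, 15 min reagent step | benchmarks = plate control and blank wells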
S1P4 antag – antagonists of human S1P4 receptor; O95977; 220,000 tested, 0.26% active; S1P4-expressing cells, antagonist mode, reporter read-out; AID 1510; inhibition, % at 4.98 µM; in the data active means inhibition above about 29%;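 further: 0% = wells stimulated with agonist and 100% = vehicle wells without agonist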
Target sequence (O95977 whole entry, looked up): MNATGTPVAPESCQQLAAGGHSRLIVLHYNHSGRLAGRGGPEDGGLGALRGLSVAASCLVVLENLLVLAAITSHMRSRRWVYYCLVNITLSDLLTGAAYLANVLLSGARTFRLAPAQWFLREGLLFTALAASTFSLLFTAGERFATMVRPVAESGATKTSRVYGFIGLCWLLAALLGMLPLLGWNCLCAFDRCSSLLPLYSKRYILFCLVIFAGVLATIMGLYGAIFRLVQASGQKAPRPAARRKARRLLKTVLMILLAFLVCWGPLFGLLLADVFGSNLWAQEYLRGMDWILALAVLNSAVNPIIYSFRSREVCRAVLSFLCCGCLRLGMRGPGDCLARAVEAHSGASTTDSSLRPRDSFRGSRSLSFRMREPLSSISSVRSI
S1P3 antag – blocks the human S1P3 receptor. Q99500. CHO S1P3 NFAT-BLA reporter, FRET fluorescence, antagonist mode. inhibition, % at 4.98 µM. 170,000 tested, 0.27% active. AID 485;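 active means inhibition above the plate cutoff, the mean inhibition of test wells on that plate plus 3 SD, cut at about 28% in these data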;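 further: cells challenged with S1P at its EC80 of 0.8 µM; blue over green emission ratio from cleaved BLA substrate after 4 h stimulation; 0% = S1P-stimulated wells and 100% = unstimulated DMSO-only wells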
L major viab – inhibitors of Leishmania major promastigote growth | 200,000 tested, 9% active | AID 1063 | Leishmania major promastigotes, resazurin fluorescence viability | inhibition, % at 10 µM; in the data active means inhibition above about 50%;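 further: promastigotes grown with compound for 44 hours at 28 °C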
S1P4 ag – human S1P4 receptor agonism; activation, % at 4.98 µM; AID 1509; 220,000 tested, 0.35% active; S1P4-expressing cell line, agonist reporter assay; O95977; in the data active means activation above about 11%;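 further: 0% = DMSO vehicle and 100% = reference agonist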
The depositor's hits bear a star; . = no result given. The sample as a whole holds a higher share of hits than the screen did.

SMILES	Mdm2 ligase inh	S1P4 antag	S1P3 antag	L major viab	S1P4 ag
O=C(C1CCCN(S(=O)(=O)c2cccc3cccnc23)C1)N1CCN(c2ccc(F)cc2)CC1 (configuration not stated)	-7.6	-17.7	-15.9	3.8	0.8
COc1ccccc1NS(=O)(=O)c1cccc(C(=O)N/N=C/c2cn(-c3ccccc3)nc2-c2ccccc2)c1	-12.8	-8.2	-17.4	53.2*	0.5
O=[N+]([O-])c1ccc(O)c(/C=N/Nc2ccc(Cl)nn2)c1	-16.5	-31.6	.	100.0*	0.3
COC(=O)CSc1nc(N)c2c3c(sc2n1)C(c1ccccc1)SC(c1ccccc1)C3 (configuration not stated)	5.6	-26.7	-11.3	85.2*	-0.3
CC(C)CC(=O)NNC(=S)Nc1ccc(S(N)(=O)=O)cc1	1.3	-4.7	-6.1	-5.5	0.7
O=C(N/N=C/c1ccc(-c2cccc([N+](=O)[O-])c2)o1)[C@H]1C[C@@H]1c1ccccc1	-1.2	-0.5	13.0	8.3	-1.5
Clc1ccc(C(c2ccccc2)N2CCN(c3ccccn3)CC2)cc1 (configuration not stated)	-9.9	6.2	11.2	.	-0.6
CC1=C(C(=O)Nc2cccnc2)C(c2ccncc2)n2nnnc2N1 (configuration not stated)	-11.6	-5.5	17.0	-3.8	-0.4
Cc1[nH]nc2c1C(C1CC=CCC1)C(C#N)=C(N)O2 (configuration not stated)	-4.1	7.4	30.0	100.0*	-0.1
Cn1c(=O)cc(OCC(=O)NCc2cccs2)c2ccccc21	35.3*	-11.0	-13.7	4.5	-1.3
CC1=NOC(=O)/C1=C\c1ccc(-c2cc(Cl)ccc2Cl)o1	-11.2	3.6	.	99.1*	-2.1
CCOC(=O)c1c2c(n(C)c1COC)C(=O)C(=O)c1ccc(Br)cc1-2	.	-2.6	.	99.6*	2.7
COc1ccc(O)c(CN2CCN(CCc3ccccc3)C(CCO)C2)c1 (configuration not stated)	-14.9	-4.2	-16.0	76.8*	0.8
O=C1CN(C(=O)/C=C/c2ccc(Cl)cc2Cl)CCN1	-9.4	-2.3	4.5	-0.6	0.2
COc1ccc(NS(=O)(=O)c2ccc(N3CCCC3)c(NC(=S)Nc3cccc(C)c3C)c2)cc1	6.8	-24.8	-9.1	57.9*	0.9
O=C(NC1=C(Nc2ccc(Cl)cc2)C(=O)c2ccccc2C1=O)c1ccccc1	-3.5	-13.7	-12.9	77.7*	-1.3
CSc1ccc(/C=C(\C#N)C(=O)NC2CCCCC2C)cc1 (configuration not stated)	13.2	-9.2	5.1	55.3*	1.6
COC(=O)c1sc(NC(=O)CSc2nc3cccnc3n2C2CCCCC2)nc1C	15.1	2.6	22.2	60.8*	0.2
COc1ccc(-c2oc3ncnc(NCCCN4CCOCC4)c3c2-c2ccc(OC)cc2)cc1	-4.2	-5.3	-13.7	74.7*	1.9
COc1ccc(C(C)=O)cc1CSCCC#N	-10.0	-15.8	.	0.3	4.9
Clc1ccccc1CSC1=NCCCN1	13.4	-16.8	.	-0.8	1.4
c1ccc(COc2cccc(CNCc3cccnc3)c2)cc1	-3.9	-10.5	-2.2	98.2*	0.7
COc1ccc(Nc2nnc(SCC(=O)Nc3ccc4[nH]c(=O)[nH]c4c3)s2)cc1	-7.4	-2.2	-29.2	0.6	1.2
O=C(c1ccc(CNS(=O)(=O)c2ccccc2)cc1)N1CCN(Cc2ccccc2)CC1	-10.2	-10.1	.	71.9*	-3.1
N/C(=N\c1nc2c(c(=O)[nH]1)CCC2)Nc1ccccc1	-6.9	-21.2	-1.1	72.6*	0.4
SMILES	Mdm2 ligase inh	S1P4 antag	S1P3 antag	L major viab	S1P4 ag
CN(C)S(=O)(=O)c1ccc(Oc2ccccc2)cc1	0.0	-15.6	-1.7	97.7*	0.1
COc1ccc(S(=O)(=O)Nc2ccc(-n3cccc3)cc2)cc1	-6.2	-2.9	-13.0	14.8	-1.9
O=C(Nc1nnc(-c2ccc(Cl)cc2)o1)C1CCCCC1	-7.1	.	-7.1	.	.
CCOC(=O)c1cccc(NC(=O)C2(S(=O)(=O)c3ccc(C)cc3)CC2)c1	7.4	-16.7	-1.1	0.2	0.7
Cn1c(CNc2ccccc2O)nc2ccccc21	-6.1	6.3	-4.7	88.6*	1.2
CC1CCN(Cc2csc(N)n2)CC1	-2.4	-9.5	.	-5.6	3.6
O=S(=O)(Cc1ccccc1)c1cnc2ccccc2n1	-0.8	-6.8	.	27.5	-3.7
CN1CCC(N(C)C(=O)COc2ccc(S(=O)(=O)N3CCOCC3)cc2)CC1	-19.7	-5.7	-8.4	2.6	-1.4
Cc1ccc(S(=O)(=O)CCC(=O)OCC(=O)NCc2ccc(Cl)cc2)cc1	-13.9	-2.3	-29.1	-5.6	2.0
N=C1S/C(=C\c2cn[nH]c2-c2ccc(F)cc2)C(=O)N1c1ccccc1F	-9.3	-18.7	7.9	-1.6	4.8
CC1=NOC(=O)/C1=C\c1ccc(-c2ccc(Br)cc2)o1	-7.5	6.4	-19.8	62.0*	1.3
Cc1cccc(OCC2CCCN(Cc3nc(C4CC4)no3)C2)c1 (configuration not stated)	-6.0	5.0	1.5	62.0*	-1.5
O=C(O)CSc1cc(NS(=O)(=O)c2cccc([N+](=O)[O-])c2)c2ccccc2c1O	-2.0	13.2	-13.3	.	-1.6
CN1C2C=C3C(C#N)=C(N)C(C#N)(C#N)C(c4ccc(Br)cc4)C3C1CC2 (configuration not stated)	-5.0	0.5	.	97.8*	-0.4
C/C=C/c1ccc(OCCCCN2CCN(CC)CC2)c(OC)c1	4.7	-0.4	-11.5	86.0*	-0.8
Cc1nn(CC(=O)N2c3ccccc3NC(=O)C2(C)C)c(C)c1[N+](=O)[O-]	-10.6	-1.4	1.0	1.0	0.3
Cc1ccsc1/C=C(\C#N)C(=O)NC1CCS(=O)(=O)C1 (configuration not stated)	-7.3	-17.4	-4.9	-7.2	0.8
COCc1nc2ccccc2n1Cc1c(F)cccc1Cl	-6.2	10.2	3.4	2.0	0.1
Cc1cc(C)cc(NC(=S)N(CCCN2CCN(C)CC2)Cc2cccs2)c1	-11.5	0.2	-20.6	20.4	-0.7
Cc1cccc(-n2ccnc2SCC(=O)N2CCCc3ccccc32)c1C	-17.2	-0.7	4.1	59.6*	1.7
COc1ccc(C(C[N+](=O)[O-])c2c(C)[nH]c3ccccc23)cc1OC (configuration not stated)	-5.1	-18.4	-7.9	15.7	0.9
O=C(Nc1nnc(-c2cccnc2)o1)c1cccc(Cl)c1	-0.3	-7.7	-5.1	54.8*	2.7
O=C(C1CCCCC1)N1CCN(c2ccccc2F)CC1	-0.6	-1.8	-25.3	-7.3	1.8
CN1CCN(C(=S)c2cn(Cc3ccccc3F)c3ccccc23)CC1	3.6	-7.6	11.9	34.7	1.4
Cc1ccc(N(CN2C(=O)C3C4CCC(C4)C3C2=O)C(=O)c2ccco2)cc1 (configuration not stated)	-9.5	-4.4	-20.7	.	2.8
CCOc1ccc(CNC(=S)N/N=C/c2ccncc2)cc1	.	-13.9	-3.5	-1.5	-1.2
Cc1ccc(Nc2nc(CSc3nnc(-c4ccccc4)n3C)cs2)cc1	-15.1	3.8	-18.2	95.3*	-0.3
